According to article PMC4304477 (Journal of the American Chemical Society, 2014):

Assays:
P. aeruginosa PBP4 = type: biochemical
Outline: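 His-tagged P. aeruginosa PBP4 (residues 23–476) was expressed in E. coli Lemo21(DE3), passed twice over a chelating column and dialysed into 50 mM Tris pH 7.6, 0.5 M NaCl. It was used within 5 days and quantified by A280 (ε 62 005 M–1cm–1). Synthetic substrate at 0.125–5 mM was reacted in 50 mM Tris, 0.1 M NaCl, pH 7.6, 25 °C. After 30 min, one volume of 0.2% TFA was added. D-Ala-loss products were quantified by C18 HPLC against an internal standard to give steady-state kcat and Km.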

[1] = tested on: AmpC β-lactamase production; settings: background statement, no reference given; cited from earlier work
PBPs, including PBP4 = settings: background statement, no reference given; cited from earlier work

| Compound | kcat comparison in words (P. aeruginosa PBP4; 18 vs 19, pH 7.6, 25 °C) | turnover product (P. aeruginosa PBP4; PBP4, t = 30 min, LC/MS TIC, comparison with authentic synthetic 31) | AmpC β-lactamase induction [1] | PBP inhibition (PBPs, including PBP4) |
| --- | --- | --- | --- | --- |
| NAM-L-Ala-D-γ-Glu-meso-DAP-D-Ala-D-Ala [Compound 18] | slightly higher than for 19 | This new peak was proven to be compound 31 | – | – |
| CO[C@@]1(NC(=O)Cc2cccs2)C(=O)N2C(C(=O)O)=C(COC(N)=O)CS[C@@H]21 [cefoxitin] | – | – | a high inducer of AmpC β-lactamase production | inhibits PBPs, including PBP4 |
